Common to all, as to type: functional
Assay [1] has as its system Human alphaherpesvirus 1. The assay can be described thus: Phosphorylation by HSV-1 thymidine kinase. A digest of the protocol:
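Affinity-purified HSV1 TK (1 unit) from infected HeLa cells, 37 °C for 1 h, with 40 µg nucleoside in 50% Me2SO. Buffer: 50 mM Tris pH 7.5, 5 mM MgCl2, 5 mM ATP, 2 mM DTT, 2.5 mM NaF, 15 mM phosphocreatine, creatine kinase and BSA. Nucleoside and phosphates separated by anion-exchange HPLC (KH2PO4 gradient, pH 3.0) and quantified from peak areas.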

Assay [2] deals with MRC5. Description: Compound was tested for 50% inhibition of HSV-1 induced cytopathic effect in MRC-5 cells; 3-6. The settings on record: Homo sapiens, read-out: ED50 (the source's name). For orientation: Damage to the host cells serves as the signal in cytopathic effect assays.
Assay [3] concerns Human alphaherpesvirus 1. Description: Compound was tested for the inhibition of HSV-1 polymerase. Details: concentration or dose not given beside the values. A digest of the protocol: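 Analog first phosphorylated 3 h at 37 °C with HSV1 TK, GMP kinase, creatine kinase/phosphocreatine, 5 mM ATP and HSV1-infected HeLa crude extract; 20 µL aliquots added to 100 µL polymerase mix with 50 mM Tris pH 8, 5 mM MgCl2, activated salmon sperm DNA, 0.05 mM each dNTP ([3H]dTTP), 0.1 M (NH4)2SO4, and infected-HeLa extract or purified HSV1 polymerase; 1 h 37 °C; TCA-precipitable counts.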

For assay [4], the target named is T1, DNA polymerase alpha catalytic subunit (Homo sapiens) (UniProt P09884).
T1 sequence (whole entry): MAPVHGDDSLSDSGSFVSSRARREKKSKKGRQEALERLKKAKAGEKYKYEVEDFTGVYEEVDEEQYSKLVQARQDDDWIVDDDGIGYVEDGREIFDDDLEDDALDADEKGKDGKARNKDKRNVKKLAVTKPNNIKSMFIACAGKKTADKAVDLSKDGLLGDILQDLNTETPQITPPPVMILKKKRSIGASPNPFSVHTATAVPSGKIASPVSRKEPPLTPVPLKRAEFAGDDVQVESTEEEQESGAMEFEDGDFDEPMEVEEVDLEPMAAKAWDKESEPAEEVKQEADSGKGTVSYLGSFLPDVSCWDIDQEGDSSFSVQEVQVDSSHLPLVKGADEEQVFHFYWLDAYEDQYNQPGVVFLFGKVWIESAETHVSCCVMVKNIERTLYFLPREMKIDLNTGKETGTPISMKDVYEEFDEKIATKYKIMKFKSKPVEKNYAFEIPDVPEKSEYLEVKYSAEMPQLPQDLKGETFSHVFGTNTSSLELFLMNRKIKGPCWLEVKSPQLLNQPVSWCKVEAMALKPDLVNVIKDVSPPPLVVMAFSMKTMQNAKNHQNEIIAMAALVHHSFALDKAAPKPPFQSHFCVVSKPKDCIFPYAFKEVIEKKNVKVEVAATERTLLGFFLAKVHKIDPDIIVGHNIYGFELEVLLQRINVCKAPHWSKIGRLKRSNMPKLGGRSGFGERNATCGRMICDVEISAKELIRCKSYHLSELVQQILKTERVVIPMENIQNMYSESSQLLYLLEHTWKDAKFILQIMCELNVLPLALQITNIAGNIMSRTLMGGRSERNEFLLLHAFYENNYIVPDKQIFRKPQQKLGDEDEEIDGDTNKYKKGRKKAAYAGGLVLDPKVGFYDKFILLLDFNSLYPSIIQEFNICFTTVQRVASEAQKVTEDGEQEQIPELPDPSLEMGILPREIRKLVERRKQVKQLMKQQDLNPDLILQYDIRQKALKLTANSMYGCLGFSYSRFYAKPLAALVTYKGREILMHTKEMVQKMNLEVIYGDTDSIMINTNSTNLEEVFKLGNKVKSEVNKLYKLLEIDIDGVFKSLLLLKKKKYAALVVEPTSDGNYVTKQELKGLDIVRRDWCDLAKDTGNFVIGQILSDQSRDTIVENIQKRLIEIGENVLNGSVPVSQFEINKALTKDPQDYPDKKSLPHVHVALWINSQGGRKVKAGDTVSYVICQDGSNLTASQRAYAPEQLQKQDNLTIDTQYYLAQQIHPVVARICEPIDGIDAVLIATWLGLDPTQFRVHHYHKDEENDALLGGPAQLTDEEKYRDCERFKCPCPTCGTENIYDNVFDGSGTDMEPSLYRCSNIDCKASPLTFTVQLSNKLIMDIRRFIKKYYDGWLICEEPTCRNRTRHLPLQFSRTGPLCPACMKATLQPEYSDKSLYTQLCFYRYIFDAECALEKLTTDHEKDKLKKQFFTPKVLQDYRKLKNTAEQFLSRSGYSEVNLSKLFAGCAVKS
The assay can be described thus: Compound was tested for the inhibition of HeLa DNA polymerase. The settings on record: concentration not given here. A digest of the protocol: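 Cellular polymerase taken from crude HSV1-infected HeLa extract, assayed without (NH4)2SO4. Inhibitor came as 20 µL of a 3-h, 37 °C enzymatic phosphorylation mixture, in 50 mM Tris pH 8 with 5 mM MgCl2, activated salmon sperm DNA and 0.05 mM each dNTP ([3H]dTTP). Incubation 1 h at 37 °C, then TCA-insoluble radioactivity counted.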

In assay [5] the test system is MRC5. Description: Compound was tested for 50% inhibition of HSV-1 induced cytopathic effect in MRC-5 cells. Conditions: Homo sapiens, read-out: ED50 (the source's name).
For assay [6], the system named is MRC5. Description: Compound was tested for 50% inhibition of HSV-1 induced cytopathic effect in MRC-5 cells; Not active. Conditions: Homo sapiens, read-out: ED50 (the source's name).

≈ marks a conversion by molar mass, not a printed value.

In the assay with Human alphaherpesvirus 1 [1], `Nc1nc(O)c2ncn(COCC(O)CO)c2n1` (centres undefined) [listing 1 of 2 here] registered a Phosphorylation of 59%. Also, in the assay with MRC5 [2], the EC50 came to 3 µg/mL (≈ 11.8 µM). Besides, the Inhibition – broadly, how much of the control response was suppressed – with Human alphaherpesvirus 1 [3] is 36%.
On to `Nc1nc2c(ncn2COCCO)c(=O)[nH]1` [ACYCLOVIR], for which the inhibition (in general, the change of the read-out against control, counted positive when it falls) in assay [4] was determined as 37%. For the same compound, the Inhibition in the assay on Human alphaherpesvirus 1 [3] worked out at 86%.
In the case of `Nc1nc(O)c2ncn(COCC(O)CO)c2n1` (single isomer, unassigned; form 1) [listing 1 of 2 here], the Inhibition with Human alphaherpesvirus 1 [3] was found to be 54%.
As for `CC(O)COCn1cnc2c(O)nc(N)nc21` (centres undefined), the Phosphorylation in the assay with Human alphaherpesvirus 1 [1] worked out at 5%. Further, the EC50 in the assay with MRC5 [5] worked out at 100 µg/mL (≈ 418 µM).
`Nc1nc(O)c2ncn(COCC(F)CO)c2n1` (centres undefined) registered a Phosphorylation in the assay on Human alphaherpesvirus 1 [1] of 42%. In the assay on MRC5 [5], the EC50 was 25 µg/mL (≈ 97.2 µM).
Consider `Nc1nc(O)c2ncn(COCC(O)CO)c2n1` (single isomer, unassigned; form 1) [listing 2 of 2 here], for which, in assay [4], the inhibition stood at 10%.
As to `Nc1nc(O)c2ncn(COCC(O)CF)c2n1` (centres undefined), the Phosphorylation in the assay with Human alphaherpesvirus 1 [1] is 4%. The EC50 with MRC5 [6] is greater than 100 µg/mL.
For `Nc1nc(O)c2ncn(COCC(O)CO)c2n1` (centres undefined) [listing 2 of 2 here], in assay [4], the inhibition was found to be 6%.
The compound `Nc1nc2c(ncn2COC(CO)CO)c(=O)[nH]1` [GANCICLOVIR] came in with an inhibition in assay [4] of 17%. This compound also displayed an Inhibition in the assay on Human alphaherpesvirus 1 [3] of 60%.
For `Nc1nc(O)c2ncn(COCC(O)CO)c2n1` (single isomer, unassigned; form 2), the Inhibition in the assay on Human alphaherpesvirus 1 [3] stood at 14%.
The compound `Nc1nc(O)c2ncn(COCCCO)c2n1` had a Phosphorylation with Human alphaherpesvirus 1 [1] of 88%. Moreover, the EC50 in the assay on MRC5 [5] is 50 µg/mL (≈ 209 µM).

The values above are taken from ChEMBL document CHEMBL1123186, “Enzymatic phosphorylation of the antiherpetic agent 9-[(2,3-dihydroxy-1-propoxy)methyl]guanine” (1986).
